For assay [1], the system named is Phytophthora infestans. Kind of assay: Fungicidal activity against Phytophthora infestans assessed as inhibition of disease development in compound treated leaf pieces at 200 ppm relative to untreated control (tomato-preventative). The format is functional. The essentials: (§1)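 Preventative leaf-piece test on host tissue (tomato, vine, wheat or barley). Formulated compound applied at 200, 60 and 20 ppm before spore inoculation. Disease scored 3–9 days after inoculation, depending on the pathogen, as percent inhibition of disease development versus untreated controls. Values are the mean across replicates.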

Assay [2] deals with Phytophthora infestans. Kind of assay: Fungicidal activity against Phytophthora infestans assessed as inhibition of mycelia growth at 200 ppm. The format is functional, organism-based.
A further assay relates to Botrytis cinerea. Kind of assay: Fungicidal activity against Botryotinia fuckeliana assessed as inhibition of mycelia growth at 2 ppm. The format is functional, organism-based. The essentials: (§2)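 Mycelial growth test in 96-well plates: compound incorporated into artificial growth medium at 2 ppm, two replicates per rate. Each well scored 99 for complete, 55 for partial or 0 for no inhibition. Values are the mean across replicates; azoxystrobin and prochloraz used as positive controls.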

The next assay concerns Pythium dissimile. Kind of assay: Fungicidal activity against Pythium dissimile assessed as inhibition of mycelia growth at 2 ppm. In kind it is functional, organism-based. The method in brief:
as §2

In assay [3] the test system is Digitaria sanguinalis. The experiment in a line: Herbicidal activity against Digitaria sanguinalis (hairy crabgrass) assessed as growth inhibition at 1 kg/ha preemergence treatment by glasshouse test. As to conditions: pre-emergence, read-out: GI. In kind it is functional. The method in brief:
(§3)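 Glasshouse screen with pre- or postemergence application at 1.0 kg/ha. Result given as percent inhibition of plant growth; norflurazon and glyphosate used as controls.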

For a further assay, the system named is Amaranthus retroflexus. Kind of assay: Herbicidal activity against Amaranthus retroflexus assessed as growth inhibition at 1 kg/ha preemergence treatment by glasshouse test. In kind it is functional. The note with it: pre-emergence, read-out: GI. The essentials: as §3
Assay [4] has as its system Digitaria sanguinalis. The experiment in a line: Herbicidal activity against Digitaria sanguinalis (hairy crabgrass) assessed as growth inhibition at 1 kg/ha postemergence treatment by glasshouse test. In kind it is functional. The note with it: post-emergence, read-out: GI. The method in brief:
as §3

The test system of another assay is Poa annua. The experiment in a line: Herbicidal activity against Poa annua assessed as growth inhibition at 32 ppm by 96-well plate test. The format is functional. As to conditions: read-out: GI. The method in brief: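 96-well plate herbicide screen: Arabidopsis thaliana at 10 ppm and Poa annua at 32 ppm, two replicates. Plates incubated seven days in a controlled-environment cabinet. Each replicate scored 0 (no visible effect) or 99 (herbicidal effect); values are the mean of the two. Atrazine used as reference.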

The next assay has as its system Echinochloa crus-galli. The experiment in a line: Herbicidal activity against Echinochloa crus-galli (barnyard grass) at 1.5 kg/ha postemergence treatment measured after 10 days by glasshouse test. In kind it is functional. As to conditions: post-emergence, 240 h. The method in brief:
(§4)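 Glasshouse pre/postemergence test, each treatment in triplicate. Above-ground fresh weight measured 10 days after treatment. Result expressed as percent inhibition versus control, from 0 (no control) to 100 (complete control); glyphosate used as positive control.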

The next assay relates to Brassica napus. The experiment in a line: Herbicidal activity against Brassica napus (oilseed rape) at 1.5 kg/ha postemergence treatment measured after 10 days by glasshouse test. In kind it is functional. The note with it: post-emergence, 240 h. The method in brief: as §4
Assay [5] concerns Parastagonospora nodorum. The experiment in a line: Fungicidal activity against Phaeosphaeria nodorum assessed as inhibition of disease development in compound treated leaf pieces at 20 ppm relative to untreated control (wheat preventative). The format is functional. The method in brief: as §1
Another assay concerns Puccinia triticina. The experiment in a line: Fungicidal activity against Puccinia triticina assessed as inhibition of disease development in compound treated leaf pieces at 20 ppm relative to untreated control (wheat-preventative). The format is functional. The method in brief:
as §1

For assay [6], the system named is Parastagonospora nodorum. Kind of assay: Fungicidal activity against Phaeosphaeria nodorum assessed as inhibition of disease development in compound treated leaf pieces at 60 ppm relative to untreated control (wheat preventative). The format is functional. The essentials: as §1
The test system of assay [7] is Blumeria graminis f. sp. tritici. The experiment in a line: Fungicidal activity against Blumeria graminis f. sp. tritici assessed as inhibition of disease development in compound treated leaf pieces at 60 ppm relative to untreated control (wheat-preventative). In kind it is functional.

One compound from ChEMBL document CHEMBL3046679, “Design, synthesis, and biological activities of arylmethylamine substituted chlorotriazine and methylthiotriazine compounds” (J Agric Food Chem, 2011) can be followed below.

Molecules are shown by their SMILES. Active and inactive are the calls of the source. The calls are words filed in the database; no cut-off is given here.

For orientation: inhibition means the share of the control response that was lost under treatment. In the case of `CC(C)Nc1nc(Cl)nc(NCc2ccc(F)cc2)n1`, the inhibition at 200 ppm in the assay with Phytophthora infestans [1] is 0%. For the same compound, the inhibition result with Phytophthora infestans [2] and in the assay with Pythium dissimile was “inactive” in each case. In the assay with Botrytis cinerea, the inhibition result is “Active”. Moreover, the inhibition of growth at 1000 g/ha with Digitaria sanguinalis [3] came to 70%; with Amaranthus retroflexus it was 100%; with Digitaria sanguinalis [4], 0%. Moreover, the inhibition of growth at 32 ppm in the assay on Poa annua worked out at 0%. For the same compound, the inhibition at 1500 g/ha worked out at 75.7% with Echinochloa crus-galli and 100% with Brassica napus. The inhibition at 20 ppm with Parastagonospora nodorum [5] and in the assay with Puccinia triticina was 0% each time. Moreover, the inhibition at 60 ppm (in the assay with Parastagonospora nodorum [6]; in assay [7]) was 20% each time.
